Reference: ChEMBL document CHEMBL4680175, “Sulfonamide-based ring-fused analogues for CAN508 as novel carbonic anhydrase inhibitors endowed with antitumor activity: Design, synthesis, and in vitro biological evaluation” (Eur J Med Chem, 2020)
Active and inactive are the calls of the source. The calls are words filed in the database; no cut-off is given here.

Assays:
NCI/ADR-RES = assay: Antitumor activity against human NCI/ADR-RES cells assessed as cell growth inhibition at 10 uM incubated for 48 hrs by sulforhodamine B assay; format: functional, cell-based
In short: (§1)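 NCI Drug Evaluation Branch protocol: primary single-dose screen at 10 μM across a 57-line human cancer panel. Drug exposure is 48 h. Cell growth and viability are read by sulforhodamine B assay. Data are given as a mean graph of percent growth of treated cells and reported as percentage growth inhibition (GI%).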

OVCAR-3 = assay: Antitumor activity against human OVCAR-3 cells assessed as cell growth inhibition at 10 uM incubated for 48 hrs by sulforhodamine B assay; format: functional; conditions: read-out: GI; in short: as §1
SN12C = assay: Antitumor activity against human SN12C cells assessed as cell growth inhibition at 10 uM incubated for 48 hrs by sulforhodamine B assay; format: functional; conditions: read-out: GI; in short: as §1
UO-31 = assay: Antitumor activity against human UO-31 cells assessed as cell growth inhibition at 10 uM incubated for 48 hrs by sulforhodamine B assay; format: functional; conditions: read-out: GI
In short: (§2)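 NCI one-dose screen: 57-cell-line panel exposed at 10 μM for 48 h, Drug Evaluation Branch protocol. Growth and viability read by sulforhodamine B; data given as percent growth inhibition from the mean-graph of percent growth of treated cells.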

Malme-3M = assay: Antitumor activity against human MALME-3M cells assessed as cell growth inhibition at 10 uM incubated for 48 hrs by sulforhodamine B assay; format: functional; conditions: read-out: GI; in short: as §1
Carbonic anhydrase 9 = Carbonic anhydrase 9 (Homo sapiens, UniProt Q16790); assay: Inhibition of recombinant human carbonic anhydrase 9 preincubated with enzyme for 15 mins by phenol red dye based stopped flow CO2 hydrase assay
OVCAR-8 = assay: Antitumor activity against human OVCAR-8 cells assessed as cell growth inhibition at 10 uM incubated for 48 hrs by sulforhodamine B assay; format: functional; conditions: read-out: GI; in short: as §1
SNB-75 = assay: Antitumor activity against human SNB-75 cells assessed as cell growth inhibition at 10 uM incubated for 48 hrs by sulforhodamine B assay; format: functional; conditions: read-out: GI; in short: as §2
SK-MEL-5 = assay: Antitumor activity against human SK-MEL-5 cells assessed as cell growth inhibition at 10 uM incubated for 48 hrs by sulforhodamine B assay; format: functional; conditions: read-out: GI; in short: as §1
NCI-H460 = assay: Antitumor activity against human NCI-H460 cells assessed as cell growth inhibition at 10 uM incubated for 48 hrs by sulforhodamine B assay; format: functional; conditions: read-out: GI; in short: as §1
MCF7 = assay: Antitumor activity against human MCF7 cells assessed as cell growth inhibition at 10 uM incubated for 48 hrs by sulforhodamine B assay; format: functional; conditions: read-out: GI; in short: as §1
HCT-116 = assay: Antitumor activity against human HCT116 cells assessed as cell growth inhibition at 10 uM incubated for 48 hrs by sulforhodamine B assay; format: functional; conditions: read-out: GI; in short: as §1
CAKI-1 = assay: Antitumor activity against human CAKI-1 cells assessed as cell growth inhibition at 10 uM incubated for 48 hrs by sulforhodamine B assay; format: functional; conditions: read-out: GI; in short: as §1
Carbonic anhydrase 12 = Carbonic anhydrase 12 (Homo sapiens, UniProt O43570); assay: Inhibition of recombinant human carbonic anhydrase 12 preincubated with enzyme for 15 mins by phenol red dye based stopped flow CO2 hydrase assay
Sequence of Carbonic anhydrase 12 (O43570 whole entry): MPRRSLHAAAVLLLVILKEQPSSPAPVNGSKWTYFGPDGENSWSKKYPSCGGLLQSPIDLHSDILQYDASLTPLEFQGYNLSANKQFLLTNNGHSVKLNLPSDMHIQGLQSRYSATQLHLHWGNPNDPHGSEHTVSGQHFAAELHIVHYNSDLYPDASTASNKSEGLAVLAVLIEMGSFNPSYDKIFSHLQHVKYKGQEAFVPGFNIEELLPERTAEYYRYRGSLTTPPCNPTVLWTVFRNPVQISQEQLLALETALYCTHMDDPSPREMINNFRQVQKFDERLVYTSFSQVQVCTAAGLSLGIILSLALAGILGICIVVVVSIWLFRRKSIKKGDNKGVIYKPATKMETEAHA

SF-268 = assay: Antitumor activity against human SF268 cells assessed as cell growth inhibition at 10 uM incubated for 48 hrs by sulforhodamine B assay; format: functional; conditions: read-out: GI; in short: as §1
MDA-MB-468 = assay: Antitumor activity against human MDA-MB-468 cells assessed as cell growth inhibition at 10 uM incubated for 48 hrs by sulforhodamine B assay; format: functional; conditions: read-out: GI; in short: as §1
KM12 = assay: Antitumor activity against human KM12 cells assessed as cell growth inhibition at 10 uM incubated for 48 hrs by sulforhodamine B assay; format: functional; conditions: read-out: GI; in short: as §1
RXF 393 = assay: Antitumor activity against human RXF 393 cells assessed as cell growth inhibition at 10 uM incubated for 48 hrs by sulforhodamine B assay; format: functional; conditions: read-out: GI; in short: as §1
CDK9/cyclin T1 = CDK9/cyclin T1 (Homo sapiens, UniProt P50750); assay: Inhibition of human full-length N-terminal GST/His6-tagged CDK9 (1 to 372 residues)/His6-tagged Cyclin-T1 (1 to 726 residues) expressed in sf9 cells using (YSPTSPS)2KK peptide as substrate in presence of [gamma33P]ATP
Sequence of CDK9/cyclin T1 (O60563 whole entry, the tested form may be a part): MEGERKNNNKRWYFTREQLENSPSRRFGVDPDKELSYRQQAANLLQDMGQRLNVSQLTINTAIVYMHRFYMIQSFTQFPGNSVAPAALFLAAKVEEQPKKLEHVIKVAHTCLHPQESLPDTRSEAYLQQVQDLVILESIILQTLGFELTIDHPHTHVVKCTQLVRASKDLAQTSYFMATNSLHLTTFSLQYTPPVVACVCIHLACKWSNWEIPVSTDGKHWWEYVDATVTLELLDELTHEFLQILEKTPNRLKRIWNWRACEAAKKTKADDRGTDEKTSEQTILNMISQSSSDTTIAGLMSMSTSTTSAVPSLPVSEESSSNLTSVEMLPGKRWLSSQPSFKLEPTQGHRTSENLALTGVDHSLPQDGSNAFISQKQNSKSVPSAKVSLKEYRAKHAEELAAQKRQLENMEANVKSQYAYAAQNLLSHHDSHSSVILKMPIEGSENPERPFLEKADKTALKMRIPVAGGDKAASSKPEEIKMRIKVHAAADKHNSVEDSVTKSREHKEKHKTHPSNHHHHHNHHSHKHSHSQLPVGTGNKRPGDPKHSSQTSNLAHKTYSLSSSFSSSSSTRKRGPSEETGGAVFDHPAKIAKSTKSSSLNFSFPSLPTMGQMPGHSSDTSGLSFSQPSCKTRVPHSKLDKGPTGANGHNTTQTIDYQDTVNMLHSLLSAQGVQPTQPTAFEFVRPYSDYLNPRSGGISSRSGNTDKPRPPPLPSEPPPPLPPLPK
Sequence of CDK9/cyclin T1 (P50750 whole entry, the tested form may be a part): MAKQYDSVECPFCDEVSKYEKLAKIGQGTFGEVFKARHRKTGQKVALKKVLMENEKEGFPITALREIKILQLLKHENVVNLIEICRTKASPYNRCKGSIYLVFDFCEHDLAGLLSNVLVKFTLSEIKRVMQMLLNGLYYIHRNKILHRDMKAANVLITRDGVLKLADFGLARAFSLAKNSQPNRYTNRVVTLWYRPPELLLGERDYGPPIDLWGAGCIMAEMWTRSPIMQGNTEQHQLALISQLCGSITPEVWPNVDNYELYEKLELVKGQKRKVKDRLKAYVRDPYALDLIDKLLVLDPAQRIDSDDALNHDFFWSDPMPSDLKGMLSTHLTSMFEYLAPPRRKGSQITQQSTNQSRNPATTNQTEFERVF

NCI-H226 = assay: Antitumor activity against human NCI-H226 assessed as cell growth inhibition at 10 uM incubated for 48 hrs by sulforhodamine B assay; format: functional; conditions: read-out: GI; in short: as §1
MDA-MB-231 = assay: Antitumor activity against human MDA-MB-231/ATCC cells assessed as cell growth inhibition at 10 uM incubated for 48 hrs by sulforhodamine B assay; format: functional; conditions: read-out: GI; in short: as §1
SF-539 = assay: Antitumor activity against human SF539 cells assessed as cell growth inhibition at 10 uM incubated for 48 hrs by sulforhodamine B assay; format: functional; conditions: read-out: GI; in short: as §1
Hs-578T = assay: Antitumor activity against human HS 578T cells assessed as cell growth inhibition at 10 uM incubated for 48 hrs by sulforhodamine B assay; format: functional; conditions: read-out: GI; in short: as §1
HOP-92 = assay: Antitumor activity against human HOP92 cells assessed as cell growth inhibition at 10 uM incubated for 48 hrs by sulforhodamine B assay; format: functional; conditions: read-out: GI; in short: as §1
BT-549 = assay: Antitumor activity against human BT-549 cells assessed as cell growth inhibition at 10 uM incubated for 48 hrs by sulforhodamine B assay; format: functional; conditions: read-out: GI; in short: as §1
T47D = assay: Antitumor activity against human T-47D cells assessed as cell growth inhibition at 10 uM incubated for 48 hrs by sulforhodamine B assay; format: functional; conditions: read-out: GI; in short: as §2
U-251 = assay: Antitumor activity against human U251 cells assessed as cell growth inhibition at 10 uM incubated for 48 hrs by sulforhodamine B assay; format: functional; conditions: read-out: GI; in short: as §2
NCI-H322M = assay: Antitumor activity against human NCI-H322M cells assessed as cell growth inhibition at 10 uM incubated for 48 hrs by sulforhodamine B assay; format: functional; conditions: read-out: GI; in short: as §1
Carbonic anhydrase 1 = Carbonic anhydrase 1 (Homo sapiens, UniProt P00915); assay: Inhibition of recombinant human carbonic anhydrase 1 preincubated with enzyme for 15 mins by phenol red dye based stopped flow CO2 hydrase assay
Sequence of Carbonic anhydrase 1 (P00915 whole entry): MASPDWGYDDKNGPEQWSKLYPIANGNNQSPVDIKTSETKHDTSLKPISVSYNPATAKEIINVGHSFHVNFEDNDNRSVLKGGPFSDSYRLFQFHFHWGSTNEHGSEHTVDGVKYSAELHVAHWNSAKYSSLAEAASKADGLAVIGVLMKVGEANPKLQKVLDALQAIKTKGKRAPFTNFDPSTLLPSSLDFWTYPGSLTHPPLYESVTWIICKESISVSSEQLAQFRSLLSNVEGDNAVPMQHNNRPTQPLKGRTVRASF

[1] = molecular target: Cyclin-dependent kinase 2/cyclin E1 (Homo sapiens, UniProt P24941); assay: Inhibition of CDK2/cyclin E (unknown origin) expressed in baculovirus infected Sf21 insect cells using histone H1 as substrate in presence of [gamma33P]ATP
LOX IMVI = assay: Antitumor activity against human LOX IMVI cells assessed as cell growth inhibition at 10 uM incubated for 48 hrs by sulforhodamine B assay; format: functional; conditions: read-out: GI; in short: as §1
K562 = assay: Antitumor activity against human K562 cells assessed as cell growth inhibition at 10 uM incubated for 48 hrs by sulforhodamine B assay; format: functional; conditions: read-out: GI; in short: as §1
Carbonic anhydrase 2 = Carbonic anhydrase 2 (Homo sapiens, UniProt P00918); assay: Inhibition of recombinant human carbonic anhydrase 2 preincubated with enzyme for 15 mins by phenol red dye based stopped flow CO2 hydrase assay
IGROV-1 = assay: Antitumor activity against human IGROV1 cells assessed as cell growth inhibition at 10 uM incubated for 48 hrs by sulforhodamine B assay; format: functional; conditions: read-out: GI; in short: as §1
SK-MEL-2 = assay: Antitumor activity against human SK-MEL-2 cells assessed as cell growth inhibition at 10 uM incubated for 48 hrs by sulforhodamine B assay; format: functional; conditions: read-out: GI; in short: as §1
MOLT-4 = assay: Antitumor activity against human MOLT4 cells assessed as cell growth inhibition at 10 uM incubated for 48 hrs by sulforhodamine B assay; format: functional; conditions: read-out: GI; in short: as §1
PC-3 = assay: Antitumor activity against human PC-3 cells assessed as cell growth inhibition at 10 uM incubated for 48 hrs by sulforhodamine B assay; format: functional; conditions: read-out: GI; in short: as §1

With `Nc1nn2cc(-c3ccccc3)[nH]c2c1/N=N/c1ccc(S(N)(=O)=O)cc1` the Activity (NCI/ADR-RES) was “inactive”, the inhibition of growth at 10 µM (OVCAR-3) was 53% and the inhibition of growth at 10 µM (SN12C) was 80%. The inhibition of growth at 10 µM (UO-31) was 81%, the inhibition of growth at 10 µM (Malme-3M) was 74% and the Ki (Carbonic anhydrase 9) was 38.1 nM. The inhibition of growth at 10 µM (OVCAR-8) was 63%, the inhibition of growth at 10 µM (SNB-75) was 99% and the inhibition of growth at 10 µM (SK-MEL-5) was 73%. The inhibition of growth at 10 µM (NCI-H460) was 80%, the inhibition of growth at 10 µM (MCF7) was 54% and the inhibition of growth at 10 µM (HCT-116) was 77%. The inhibition of growth at 10 µM (CAKI-1) was 96%, the Ki (Carbonic anhydrase 12) was 30.6 nM and the inhibition of growth at 10 µM (SF-268) was 63%. The inhibition of growth at 10 µM (MDA-MB-468) was 67%, the inhibition of growth at 10 µM (KM12) was 67% and the inhibition of growth at 10 µM (RXF 393) was 93%. It also gave an IC50 (CDK9/cyclin T1) of over 25000 nM, an inhibition of growth at 10 µM (NCI-H226) of 47% and an inhibition of growth at 10 µM (MDA-MB-231) of 80%. The inhibition of growth at 10 µM (SF-539) was 80%, the inhibition of growth at 10 µM (Hs-578T) was 95% and the inhibition of growth at 10 µM (HOP-92) was 74%. It also gave an inhibition of growth at 10 µM (BT-549) of 41%, an inhibition of growth at 10 µM (T47D) of 57% and an inhibition of growth at 10 µM (U-251) of 61%. It also gave an inhibition of growth at 10 µM (NCI-H322M) of 63%, a Ki (Carbonic anhydrase 1) of 957 nM and an IC50 [1] of over 25000 nM. The inhibition of growth at 10 µM (LOX IMVI) was 83%, the inhibition of growth at 10 µM (K562) was 67% and the Ki (Carbonic anhydrase 2) was 75.4 nM. For the same compound, the inhibition of growth at 10 µM (IGROV-1) was 85%, the inhibition of growth at 10 µM (SK-MEL-2) was 68% and the inhibition of growth at 10 µM (MOLT-4) was 86%. It also gave an inhibition of growth at 10 µM (PC-3) of 68%.
`N#Cc1c(-c2ccc(Br)cc2)nc2c(/N=N/c3ccc(S(N)(=O)=O)cc3)c(N)nn2c1N` was tested, and the Activity (NCI/ADR-RES) was “inactive”, the inhibition of growth at 10 µM (OVCAR-3) was 45% and the inhibition of growth at 10 µM (SN12C) was 54%. It also gave an inhibition of growth at 10 µM (UO-31) of 41%, an inhibition of growth at 10 µM (Malme-3M) of 42% and a Ki (Carbonic anhydrase 9) of 65.7 nM. For the same compound, the inhibition of growth at 10 µM (OVCAR-8) was 53%, the inhibition of growth at 10 µM (SNB-75) was 43% and the inhibition of growth at 10 µM (SK-MEL-5) was 54%. The inhibition of growth at 10 µM (NCI-H460) was 63%, the inhibition of growth at 10 µM (MCF7) was 68% and the inhibition of growth at 10 µM (HCT-116) was 75%. For the same compound, the inhibition of growth at 10 µM (CAKI-1) was 47%, the Ki (Carbonic anhydrase 12) was 43.2 nM and the inhibition of growth at 10 µM (SF-268) was 44%. It also gave an inhibition of growth at 10 µM (MDA-MB-468) of 76%, an inhibition of growth at 10 µM (KM12) of 48% and an inhibition of growth at 10 µM (RXF 393) of 58%. The IC50 (CDK9/cyclin T1) was over 12500 nM, the inhibition of growth at 10 µM (NCI-H226) was 34% and the inhibition of growth at 10 µM (MDA-MB-231) was 59%. For the same compound, the inhibition of growth at 10 µM (SF-539) was 61%, the inhibition of growth at 10 µM (Hs-578T) was 55% and the inhibition of growth at 10 µM (HOP-92) was 69%. It also gave an inhibition of growth at 10 µM (BT-549) of 26%, an inhibition of growth at 10 µM (T47D) of 68% and an inhibition of growth at 10 µM (U-251) of 59%. For the same compound, the inhibition of growth at 10 µM (NCI-H322M) was 25%, the Ki (Carbonic anhydrase 1) was 4160 nM and the IC50 [1] was over 12500 nM. For the same compound, the inhibition of growth at 10 µM (LOX IMVI) was 71%, the inhibition of growth at 10 µM (K562) was 64% and the Ki (Carbonic anhydrase 2) was 885 nM. It also gave an inhibition of growth at 10 µM (IGROV-1) of 59%, an inhibition of growth at 10 µM (SK-MEL-2) of 57% and an inhibition of growth at 10 µM (MOLT-4) of 98%. It also gave an inhibition of growth at 10 µM (PC-3) of 62%.
